Experimental findings from ChEMBL document CHEMBL3864176, “New Series of BPL Inhibitors To Probe the Ribose-Binding Pocket of Staphylococcus aureus Biotin Protein Ligase” (ACS Med Chem Lett, 2016) are described below.

For series [1], the target named is T1, Biotin--protein ligase (Homo sapiens, UniProt P50747).
T1 sequence (P50747 whole entry): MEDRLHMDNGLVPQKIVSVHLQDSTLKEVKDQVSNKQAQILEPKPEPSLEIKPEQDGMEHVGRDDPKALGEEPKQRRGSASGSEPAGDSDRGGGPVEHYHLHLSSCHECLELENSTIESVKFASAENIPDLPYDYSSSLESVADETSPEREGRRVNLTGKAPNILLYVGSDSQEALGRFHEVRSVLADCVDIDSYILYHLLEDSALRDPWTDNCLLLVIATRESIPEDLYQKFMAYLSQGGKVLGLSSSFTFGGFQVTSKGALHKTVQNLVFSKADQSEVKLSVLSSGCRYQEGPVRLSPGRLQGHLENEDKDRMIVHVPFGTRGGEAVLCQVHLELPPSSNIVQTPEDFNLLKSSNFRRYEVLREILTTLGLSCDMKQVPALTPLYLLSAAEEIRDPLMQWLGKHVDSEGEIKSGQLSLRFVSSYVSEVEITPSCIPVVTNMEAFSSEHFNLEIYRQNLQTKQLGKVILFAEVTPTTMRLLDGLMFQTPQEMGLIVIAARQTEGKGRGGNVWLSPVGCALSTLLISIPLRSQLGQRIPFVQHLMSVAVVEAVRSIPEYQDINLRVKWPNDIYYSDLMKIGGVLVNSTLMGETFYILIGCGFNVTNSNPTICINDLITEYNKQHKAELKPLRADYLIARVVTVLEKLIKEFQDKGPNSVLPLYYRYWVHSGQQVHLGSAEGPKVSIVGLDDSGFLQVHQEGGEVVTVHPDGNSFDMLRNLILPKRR
The series can be described thus: Inhibition of human biotin protein ligase assessed as reduction in 3H-biotin incorporation into pyruvate carboxylase biotin domain after 10 mins by liquid scintillation counting analysis. The gist of the method: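 Recombinant human BPL; radiolabeled biotin transfer onto an acceptor protein measured with 100 μM compound included in the assay medium.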

Series [2] in a line: Inhibition of Staphylococcus aureus biotin protein ligase assessed as reduction in 3H-biotin incorporation into Staphylococcus aureus pyruvate carboxylase biotin domain after 10 mins by liquid scintillation counting analysis. The gist of the method:
(§1)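 Recombinant S. aureus BPL; enzymatic incorporation of radiolabeled biotin onto an acceptor protein measured across varying inhibitor concentrations to give IC50. Ki calculated from IC50 assuming competitive inhibition versus biotin, using the known KM for biotin.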

Series [3] has as its system Staphylococcus aureus. In words: Growth inhibition of Staphylococcus aureus ATCC 49775 after 16 to 20 hrs by microbroth dilution method relative to control. The series is classed as functional. Set-up: concentration or dose not given beside the values. The gist of the method: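 S. aureus ATCC 49775 cultured with compound; growth read spectrophotometrically at 600 nm 20 h post-treatment. Activity called where culture optical density fell by >40% relative to nontreated controls.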
(In general: Broth dilution looks for growth in wells or tubes with falling amounts of substance.)

Series [4] deals with Staphylococcus aureus. In words: Growth inhibition of Staphylococcus aureus RN4220 harboring pCN51 at 16 ug/ml measured every 30 mins for 16 hrs. The series is classed as functional. Put shortly: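 Cultures grown in medium with 16 μg/mL compound for 16 h; optical density read every 30 min and compared with nontreated controls. Part of a target-overexpression test of the BPL mechanism.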

Series [5] can be described thus: Selectivity ratio of Ki for Staphylococcus aureus C-terminal His6-tagged biotin protein ligase to Ki for human C-terminal His6-tagged biotin protein ligase. The gist of the method: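 Recombinant S. aureus and human BPLs; enzymatic incorporation of radiolabeled biotin onto an acceptor protein measured across varying compound concentrations. IC50 converted to Ki assuming competition with biotin, using the known biotin KM. Human enzyme tested with 100 μM compound in the assay.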

A short description of series [6]: Inhibition of Staphylococcus aureus C-terminal His6-tagged biotin protein ligase assessed as reduction in 3H-biotin incorporation into biotin domain of substrate. The gist of the method:
as §1

Series [7] in a line: Cytotoxicity against human HepG2 cells assessed as decrease in cell viability at 40 ug/ml after 24 to 48 hrs by WST-1 assay. The series is classed as toxicity, cell-based. Put shortly:
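Cultured HepG2 cells (ATCC HB-8065) exposed to compound at a single concentration of 40 μg/mL to assess cytotoxicity.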
For orientation: Tetrazolium dyes change colour on reduction, which living cells bring about.

pKi: −log10 of the molar value. Calls of active or inactive are those of the source. No cut-off for these calls is given here. Bounds are passed on as bounds.

A word on the pKi: it is −log10 of the Ki, conventionally taken in molar units. As for `COc1ccccc1Cn1cc(CCCCC[C@@H]2SC[C@@H]3NC(=O)N[C@@H]32)nn1`, the negative logarithm of the Ki (pKi) was less than 4.80 in series [1] and 6.28 in series [2].

In the case of `O=C1N[C@H]2[C@H](CS[C@H]2CCCCCc2cn(Cc3ccc(I)cc3)nn2)N1`, the pKi in series [1] is less than 4.80; in series [2], 6.25. Further, the “growth inhibition (GI)” value in series [3] is greater than 40%.

With `O=C1N[C@H]2[C@H](CS[C@H]2CCCCCc2cn(Cc3cccc(O)c3)nn2)N1`, the negative logarithm of the Ki (pKi) in series [1] is less than 4.80; in series [2], less than 5.00.

Turning to `CC(C)(C)c1ccc(Cn2cc(CCCCC[C@@H]3SC[C@@H]4NC(=O)N[C@@H]43)nn2)cc1`, the pKi in series [1] was less than 4.80; in series [2], 5.96. Further, the “growth inhibition (GI)” value in series [3] was greater than 40%.

In the case of `O=C1N[C@H]2[C@H](CS[C@H]2CCCCCc2cn(Cc3ccccc3O)nn2)N1`, the negative logarithm of the Ki (pKi) in series [1] was less than 4.80; in series [2], less than 5.00.

In the case of `Cc1ccc(Cn2cc(CCCCC[C@@H]3SC[C@@H]4NC(=O)N[C@@H]43)nn2)cc1`, the pKi was less than 4.80 in series [1] and less than 5.00 in series [2].

For the compound `O=C1N[C@H]2[C@H](CS[C@H]2CCCCCc2cn(Cc3ccc(C(=O)O)cc3)nn2)N1`, the pKi in series [1] is less than 4.80; in series [2], 6.17.

For `Nc1ccccc1Cn1cc(CCCCC[C@@H]2SC[C@@H]3NC(=O)N[C@@H]32)nn1`, the values for the negative logarithm of the Ki (pKi) in series [1] and in series [2] were less than 4.80 and 5.83, respectively. The “growth inhibition (GI)” value in series [4] is “Active”. The “growth inhibition (GI)” value in series [3] is given as greater than 40%.

For the compound `O=C1N[C@H]2[C@H](CS[C@H]2CCCCCc2cn(Cc3ccccc3F)nn2)N1`, the values for the negative-log Ki (pKi) in series [1] and in series [2] were less than 4.80 and less than 5.00, respectively.

As to `Cc1cccc(Cn2cc(CCCCC[C@@H]3SC[C@@H]4NC(=O)N[C@@H]43)nn2)c1`, the values for the pKi in series [1] and in series [2] were less than 4.80 and 6.15, respectively. Also, the “growth inhibition (GI)” value in series [3] is greater than 40%.

`O=C1N[C@H]2[C@H](CS[C@H]2CCCCCc2cn(Cc3ccc(F)c(F)c3)nn2)N1`: the figures for the pKi in series [1] and in series [2] were less than 4.80 and less than 5.00, respectively.

For the compound `O=C1N[C@H]2[C@H](CS[C@H]2CCCCCc2cn(Cc3ccc(C(F)(F)F)cc3)nn2)N1`, the pKi in series [1] is less than 4.80; in series [2] it was less than 5.00.

`Cc1ccc2oc(=O)n(CCCCn3cc(CCCCC[C@@H]4SC[C@@H]5NC(=O)N[C@@H]54)nn3)c2c1`: in series [5], the Ratio Ki is greater than 1000. Besides, in series [6], the pKi is 7.05.

On to `O=C1N[C@H]2[C@H](CS[C@H]2CCCCCc2cn(Cc3cccc(C(F)(F)F)c3)nn2)N1`, for which the figures for the pKi in series [1] and in series [2] were less than 4.80 and less than 5.00, respectively.

For `Nc1cccc(Cn2cc(CCCCC[C@@H]3SC[C@@H]4NC(=O)N[C@@H]43)nn2)c1`, the pKi in series [1] is less than 4.80; in series [2], less than 5.00.

In the case of `COc1ccc(Cn2cc(CCCCC[C@@H]3SC[C@@H]4NC(=O)N[C@@H]43)nn2)cc1`, the pKi is less than 4.80 in series [1] and less than 5.00 in series [2].

Regarding `COc1cccc(Cn2cc(CCCCC[C@@H]3SC[C@@H]4NC(=O)N[C@@H]43)nn2)c1`, the values for the negative-log Ki (pKi) in series [1] and in series [2] were less than 4.80 and 5.96, respectively.

Regarding `O=C1N[C@H]2[C@H](CS[C@H]2CCCCCc2cn(Cc3ccccc3Br)nn2)N1`, the negative-log Ki (pKi) in series [1] is less than 4.80; in series [2], 6.02. For the same compound, in series [3], the “growth inhibition (GI)” value is on record as greater than 40%.

Turning to `O=C1N[C@H]2[C@H](CS[C@H]2CCCCCc2cn(Cc3cccc(I)c3)nn2)N1`, the pKi in series [1] was less than 4.80; in series [2], less than 5.00.

On to `O=C1N[C@H]2[C@H](CS[C@H]2CCCCCc2cn(Cc3ccc(O)cc3)nn2)N1`, for which the pKi is less than 4.80 in series [1] and 5.80 in series [2].

As for `Nc1ccc(Cn2cc(CCCCC[C@@H]3SC[C@@H]4NC(=O)N[C@@H]43)nn2)cc1`, the values for the pKi in series [1] and in series [2] were less than 4.80 and less than 5.00, respectively.

On to `O=C1N[C@H]2[C@H](CS[C@H]2CCCCCc2cn(Cc3cccc(F)c3)nn2)N1`, for which, in series [7], the Activity is greater than 40 µg/mL. Also, the pKi in series [1] is less than 4.80; in series [2], 6.55. Further, the “growth inhibition (GI)” value in series [4] was “Active”. Moreover, the “growth inhibition (GI)” value in series [3] was greater than 40%.

`O=C1N[C@H]2[C@H](CS[C@H]2CCCCCc2cn(Cc3ccccc3Cl)nn2)N1`: the negative-log Ki (pKi) in series [1] is less than 4.80; in series [2], less than 5.00.

For the compound `O=C1N[C@H]2[C@H](CS[C@H]2CCCCCc2cn(Cc3ccc(Cl)cc3)nn2)N1`, the Activity in series [7] is greater than 40 µg/mL. Besides, the pKi in series [1] was less than 4.80; in series [2] it was 5.96. For the same compound, the “growth inhibition (GI)” value in series [3] was greater than 40%.

For the compound `O=C1N[C@H]2[C@H](CS[C@H]2CCCCCc2cn(Cc3ccc(F)cc3)nn2)N1`, the Activity in series [7] is greater than 40 µg/mL. In addition, the pKi in series [1] is less than 4.80; in series [2], 6.22. The “growth inhibition (GI)” value in series [3] is greater than 40%.

On to `O=C1N[C@H]2[C@H](CS[C@H]2CCCCCc2cn(Cc3cccc(Cl)c3)nn2)N1`, for which the Activity in series [7] is greater than 40 µg/mL. The pKi was less than 4.80 in series [1] and 6.41 in series [2]. In series [3], the “growth inhibition (GI)” value was greater than 40%.
